Assay results taken from ChEMBL document CHEMBL2424603, “Design, synthesis, and biological and crystallographic evaluation of novel inhibitors of Plasmodium falciparum enoyl-ACP-reductase (PfFabI)” (J Med Chem, 2013).

Columns and labels:
L6 = test: Cytotoxicity against rat L6 cells assessed as growth inhibition after 72 hrs by fluorometric analysis; type: cell-based; conditions: L6, 72 h
How it was run: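 Mammalian L6 cell growth inhibition; IC50 taken as the average of at least two independent assays, each run in duplicate.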

[1] = Selectivity index, ratio of IC50 for rat L6 cells to IC50 for chloroquine/pyrimethamine-resistant Plasmodium falciparum K1; type: toxicity, cell-based; conditions: rat L6 cells (cytotoxicity) versus Plasmodium falciparum K1, read-out: Ratio IC50
How it was run: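 Ratio of the rat L6 cell growth-inhibition IC50 to the P. falciparum K1 IC50, calculated per WHO/TDR guidelines. Each cell IC50 is the average of at least two independent assays run in duplicate.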

[2] = Inhibition of recombinant Plasmodium falciparum FabI using crotonoyl-CoA as substrate assessed as consumption of NADH after 10 mins
How it was run: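 Recombinant PfFabI inhibition was followed spectrophotometrically. IC50 is the concentration giving 50% inhibition, reported as the mean of three independent experiments.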

Plasmodium falciparum [3] = test: Antiplasmodial activity against chloroquine/pyrimethamine-resistant Plasmodium falciparum K1 assessed as growth inhibition after […] by [3H]-hypoxanthine incorporation assay; type: functional, organism-based
How it was run: (§1)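 Tested against the chloroquine- and pyrimethamine-resistant K1 strain, with chloroquine as the standard drug. Growth was read by [3H]hypoxanthine incorporation. IC50 was taken from graphically plotted dose–response curves and averaged over at least two independent assays run in duplicate.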

Fatty acid synthase = biological target: T1, Fatty acid synthase (Plasmodium falciparum, UniProt Q965D7); test: Inhibition of recombinant Plasmodium falciparum FabZ using crotonoyl-CoA as substrate after 10 mins
T1 sequence (Q965D7 whole entry): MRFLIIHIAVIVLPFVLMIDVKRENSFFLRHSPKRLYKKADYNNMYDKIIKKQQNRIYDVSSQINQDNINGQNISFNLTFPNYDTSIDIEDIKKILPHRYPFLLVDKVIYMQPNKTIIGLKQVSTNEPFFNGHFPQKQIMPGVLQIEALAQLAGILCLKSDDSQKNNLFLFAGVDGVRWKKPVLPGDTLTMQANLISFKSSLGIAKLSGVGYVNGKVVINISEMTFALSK
How it was run: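 Recombinant enzymes PfFabG and PfFabZ were used. IC50 is the concentration giving 50% inhibition, reported as the mean of three independent experiments.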

[4] = biological target: T2, 3-oxoacyl-(Acyl-carrier protein) reductase (Plasmodium falciparum (isolate 3D7), UniProt Q8I2S7); test: Inhibition of recombinant Plasmodium falciparum 3D7 FabG using acetoacetyl-CoA as substrate after 10 mins in presence of NADPH
T2 sequence (Q8I2S7 whole entry): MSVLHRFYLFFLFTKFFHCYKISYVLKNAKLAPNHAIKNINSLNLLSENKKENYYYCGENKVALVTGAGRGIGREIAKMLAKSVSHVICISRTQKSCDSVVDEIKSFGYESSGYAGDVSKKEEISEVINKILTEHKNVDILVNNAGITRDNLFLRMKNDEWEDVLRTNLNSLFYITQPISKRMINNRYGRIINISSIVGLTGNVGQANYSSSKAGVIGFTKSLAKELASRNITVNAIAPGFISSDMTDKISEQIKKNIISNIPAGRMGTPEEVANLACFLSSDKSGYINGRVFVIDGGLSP

Plasmodium falciparum [5] = test: Antiplasmodial activity against asexual blood stage form of Plasmodium falciparum assessed as growth inhibition after 72 hrs by [3H]-hypoxanthine incorporation assay; type: functional, organism-based; how it was run: as §1
[6] = Inhibition of Plasmodium falciparum FabI using crotonoyl-CoA as substrate by UV-Vis spectrophotometric analysis in presence of NADH
How it was run: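 Recombinant PfFabI enzyme, spectrophotometric read-out; IC50 (concentration giving 50% inhibition) reported as the mean of three independent experiments.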

Row | SMILES | IC50 (L6) | selectivity ratio [1] | IC50 [2] | IC50 (Plasmodium falciparum [3]) | IC50 (Fatty acid synthase) | IC50 [4] | IC50 (Plasmodium falciparum [5]) | IC50 [6]
1 | O=c1ccc2cc(Oc3ccc(Cl)cc3O)ccc2o1 | 96.2 µM | 9 | 0.63 µM | 10.7 µM | – | – | – | –
2 | Cc1cc(=O)oc2ccc(Oc3ccc(Cl)cc3O)cc12 | 35.5 µM | 2.2 | 14.2 µM | 15.6 µM | – | – | – | –
3 | CCc1cc(=O)oc2ccc(Oc3ccc(Cl)cc3O)cc12 | 142 µM | 25.6 | 11 µM | 5.6 µM | – | – | – | –
4 | O=c1ccc2ccc(Oc3ccc(Cl)cc3O)cc2o1 | 188 µM | 20.1 | 2.7 µM | 9.3 µM | – | – | – | –
5 | Cc1cc(=O)oc2cc(Oc3ccc(Cl)cc3O)ccc12 | 85.9 µM | 9 | 0.25 µM | 9.5 µM | > 100 µM | > 100 µM | – | –
6 | CCc1cc(=O)oc2cc(Oc3ccc(Cl)cc3O)ccc12 | 84.8 µM | 14.9 | 0.27 µM | 5.7 µM | > 100 µM | > 100 µM | – | –
7 | O=c1oc2ccccc2cc1Oc1ccc(Cl)cc1O | 108 µM | 7.2 | 5.5 µM | 15 µM | > 100 µM | > 100 µM | – | –
8 | O=c1oc2ccc(O)cc2cc1Oc1ccc(Cl)cc1O | 134 µM | – | 14 µM | > 15 µM | > 100 µM | > 100 µM | – | –
9 | O=c1oc2cc(O)ccc2cc1Oc1ccc(Cl)cc1O | 144 µM | – | 6 µM | > 15 µM | 16.3 µM | 99 µM | – | –
10 | O=c1oc2cc(O)cc(O)c2cc1Oc1ccc(Cl)cc1O | 128 µM | – | 44 µM | > 15 µM | 90 µM | > 100 µM | – | –
11 | Cc1c(Oc2ccc(Cl)cc2O)c(=O)oc2ccccc12 | 51.5 µM | – | 12 µM | > 15 µM | 13 µM | > 100 µM | – | –
12 | Cc1c(Oc2ccc(Cl)cc2O)c(=O)oc2cc(O)ccc12 | 96.3 µM | – | 15 µM | > 15 µM | 28 µM | > 100 µM | – | –
13 | O=c1oc2cc(O)ccc2cc1-c1ccc(Oc2ccc(Cl)cc2O)cc1 | 41 µM | 5.1 | 0.45 µM | 8 µM | 10 µM | > 100 µM | – | –
14 | O=C(O[C@@H]1Cc2c(O)cc(O)cc2O[C@@H]1c1cc(O)c(O)c(O)c1)c1cc(O)c(O)c(O)c1 [EPIGALOCATECHIN GALLATE] | – | – | – | – | 0.03 µM | – | – | –
15 | COc1cc([C@@H]2c3cc4c(cc3[C@H](O)[C@H]3COC(=O)[C@H]23)OCO4)cc(OC)c1OC [PODOFILOX] | 0.006 µM | – | – | – | – | – | – | –
16 | Oc1cc(Cl)ccc1Oc1ccc(Cl)cc1Cl [TRICLOSAN] | – | – | 0.05 µM | 1.51 µM | – | – | 1 µM | 0.05 µM
